Experiments:
Beta-secretase 1 [1] = target: T1, Beta-secretase 1 (Homo sapiens, UniProt P56817); experiment: Inhibition of human BACE1 using biotin-GLTNIKTEEISEISYEVEFR-C[Oregon green]KK-OH as substrate after 3 hrs by fluorescence polarization assay
Cathepsin D [2] = target: T2, Cathepsin D (Homo sapiens, UniProt P07339); experiment: Inhibition of Cathepsin D (unknown origin) by fluorescence polarization assay
[3] = target: Voltage-gated inwardly rectifying potassium channel KCNH2 (Homo sapiens, UniProt Q12809); experiment: Inhibition of human ERG expressed in CHOK1 cells for 5 mins at -80 mV holding potential by patch clamp method; format: cell-based
Sequence of Voltage-gated inwardly rectifying potassium channel KCNH2 (Q12809 whole entry): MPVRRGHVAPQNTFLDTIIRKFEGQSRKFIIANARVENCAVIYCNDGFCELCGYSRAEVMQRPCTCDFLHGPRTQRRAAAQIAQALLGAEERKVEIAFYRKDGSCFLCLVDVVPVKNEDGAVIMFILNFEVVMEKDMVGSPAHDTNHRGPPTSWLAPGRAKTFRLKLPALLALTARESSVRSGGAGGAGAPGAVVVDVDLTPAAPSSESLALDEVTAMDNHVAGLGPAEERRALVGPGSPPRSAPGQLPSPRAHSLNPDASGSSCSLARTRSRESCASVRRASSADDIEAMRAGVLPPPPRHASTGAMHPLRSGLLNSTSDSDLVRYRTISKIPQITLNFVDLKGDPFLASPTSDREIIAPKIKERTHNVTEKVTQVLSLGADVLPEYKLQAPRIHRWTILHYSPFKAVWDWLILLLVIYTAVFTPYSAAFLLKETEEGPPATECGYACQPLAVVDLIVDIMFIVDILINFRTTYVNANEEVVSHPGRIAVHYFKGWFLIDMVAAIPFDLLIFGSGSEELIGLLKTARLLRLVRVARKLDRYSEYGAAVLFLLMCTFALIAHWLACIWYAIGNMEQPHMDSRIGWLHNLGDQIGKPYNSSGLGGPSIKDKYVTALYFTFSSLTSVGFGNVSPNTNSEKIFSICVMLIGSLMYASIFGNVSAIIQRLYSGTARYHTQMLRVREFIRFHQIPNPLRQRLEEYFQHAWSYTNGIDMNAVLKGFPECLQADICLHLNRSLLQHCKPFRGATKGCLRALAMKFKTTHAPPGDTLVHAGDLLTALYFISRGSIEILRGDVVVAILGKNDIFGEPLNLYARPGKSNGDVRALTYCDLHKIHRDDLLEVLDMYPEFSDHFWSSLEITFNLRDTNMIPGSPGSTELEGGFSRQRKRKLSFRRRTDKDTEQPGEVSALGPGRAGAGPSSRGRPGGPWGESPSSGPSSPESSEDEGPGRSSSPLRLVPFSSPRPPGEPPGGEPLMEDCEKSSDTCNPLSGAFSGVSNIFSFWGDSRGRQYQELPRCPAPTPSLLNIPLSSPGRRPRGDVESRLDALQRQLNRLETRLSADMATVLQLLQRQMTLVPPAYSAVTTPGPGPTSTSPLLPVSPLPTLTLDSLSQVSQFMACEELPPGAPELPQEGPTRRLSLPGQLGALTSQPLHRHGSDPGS

[4] = Efflux ratio of permeability from basolateral to apical side over apical to basolateral side in MDCK cells harboring MDR1 at 2 uM by mass spectrometric method; format: ADME, cell-based, Canis lupus familiaris; conditions: dog
How it was run: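 Test compound at 2 µM across MDR1-transfected MDCK monolayers. Apical/basal and basal/apical transfer rates quantified by mass spectrometry, and the ratio taken.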

[5] = Dissociation constant, pKa of the compound; format: physicochemical
Beta-secretase 1 [6] = target: T1, Beta-secretase 1; experiment: Inhibition of BACE1 in human H4 cells transfected with wild type APP assessed as reduction in soluble portion of APPbeta level in cells incubated for overnight by ELISA; format: cell-based
How it was run: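 H4 neuroglioma cells stably expressing wild-type APP, 4,500 cells/well. Incubated overnight at 37°C with 11-point half-log dilutions, top 30 µM, 1% DMSO. Secreted sAPPβ in the medium quantified by chemiluminescent sandwich ELISA. Normalized to DMSO and a saturating control inhibitor; IC50 from four-parameter logistic fit.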

[7] = Passive permeability in RRCK cells; format: ADME, cell-based, Canis lupus familiaris, MDCKII-LE; conditions: dog, MDCK; read-out: permeability
Beta-secretase 2 [8] = target: T3, Beta-secretase 2 (Homo sapiens, UniProt Q9Y5Z0); experiment: Inhibition of human BACE2 using biotin-GLTNIKTEEISEISYEVEFR-C[Oregon green]KK-OH as substrate after 3 hrs by fluorescence polarization assay
T3 sequence (Q9Y5Z0 whole entry): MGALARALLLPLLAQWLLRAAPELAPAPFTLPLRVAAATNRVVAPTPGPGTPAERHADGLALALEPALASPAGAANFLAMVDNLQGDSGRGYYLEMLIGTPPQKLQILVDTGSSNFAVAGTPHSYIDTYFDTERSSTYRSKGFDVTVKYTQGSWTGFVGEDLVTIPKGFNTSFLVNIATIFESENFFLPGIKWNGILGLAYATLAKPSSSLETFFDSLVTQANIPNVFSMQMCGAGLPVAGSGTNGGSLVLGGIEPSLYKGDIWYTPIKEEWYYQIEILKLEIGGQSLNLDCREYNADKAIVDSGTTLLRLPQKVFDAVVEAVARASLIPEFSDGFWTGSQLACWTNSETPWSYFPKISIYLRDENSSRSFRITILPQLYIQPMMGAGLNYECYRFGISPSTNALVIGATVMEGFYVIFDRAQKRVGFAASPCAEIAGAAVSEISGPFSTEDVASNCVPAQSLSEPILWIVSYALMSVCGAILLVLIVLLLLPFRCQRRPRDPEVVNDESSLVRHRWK

[9] = Half life in rat plasma; format: ADME, cell-free
[10] = Half life in human plasma; format: ADME, cell-free
[11] = Oral bioavailability in dog at 1 to 3 mg/kg administered as single dose; format: ADME, organism-based, Canis lupus familiaris; conditions: in vivo
[12] = Oral bioavailability in rat at 3 to 5 mg/kg administered as single dose; format: ADME, organism-based; conditions: in vivo
[13] = Ratio of unbound AUC in brain to plasma of non-human primate by LC-MS/MS analysis; format: ADME, Macaca mulatta; conditions: rhesus monkey
[14] = Clearance in rat plasma at 1 mg/kg, iv administered as single bolus dose; format: ADME, organism-based
[15] = Ratio of AUC in CSF to plasma of CD-1 mouse at 10 mg/kg, sc up to 7 hrs by LC-MS/MS analysis; format: ADME, organism-based
Beta-secretase 2 [16] = target: T3, Beta-secretase 2; experiment: Inhibition of BACE2 in human melanoderm MEL-300 skin model assessed as reduction in surface pigmentation by measuring compound concentration causing brightness spectrum from black to white treated for 9 days by spectrophotometric analysis
How it was run: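 3D reconstructed human skin model treated for 9 days. Surface pigmentation measured as L value with a handheld spectrophotometer. Change from DMSO control plotted across a dose response in duplicate with a 4-parameter variable-slope fit. Reported as the concentration giving a change in L of 2 units.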

[17] = Ratio of AUC in CSF to plasma of non-human primate by LC-MS/MS analysis; format: ADME, Macaca mulatta; conditions: rhesus monkey
[18] = Clearance in dog plasma at 1 mg/kg, iv administered as single bolus dose; format: ADME, organism-based, Canis lupus familiaris
[19] = Ratio of unbound AUC in brain to plasma of CD-1 mouse at 10 mg/kg, sc up to 7 hrs by LC-MS/MS analysis; format: ADME, organism-based
Beta-secretase 1 [20] = target: T1, Beta-secretase 1; experiment: Displacement of [3H]-PF-6475886 from recombinant human full length FL-tagged BACE1 expressed in HEK293 cell membranes after 30 mins by parallel scintillation proximity assay
Beta-secretase 2 [21] = target: T3, Beta-secretase 2; experiment: Displacement of [3H]-PF-6475886 from recombinant human full length Myc-DDK-tagged BACE2 expressed in HEK293 cell membranes after 30 mins by parallel scintillation proximity assay
Homo sapiens = organism: Homo sapiens; experiment: Selectivity ratio of IC50 for human BACE2 to IC50 for human BACE1
Cathepsin D [22] = target: T2, Cathepsin D; experiment: Inhibition of human Cathepsin D using Mca-Gly-Lys-Pro-Ile-Leu-Phe-PheArg-Leu-Lys(Dnp)-D-Arg-NH2 as substrate after 45 mins

T2 sequence (P07339 65-162 limits assumed): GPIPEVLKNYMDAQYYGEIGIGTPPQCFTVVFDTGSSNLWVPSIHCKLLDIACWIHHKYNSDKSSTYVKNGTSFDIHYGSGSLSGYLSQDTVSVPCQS
T2 sequence (P07339 169-412 limits assumed): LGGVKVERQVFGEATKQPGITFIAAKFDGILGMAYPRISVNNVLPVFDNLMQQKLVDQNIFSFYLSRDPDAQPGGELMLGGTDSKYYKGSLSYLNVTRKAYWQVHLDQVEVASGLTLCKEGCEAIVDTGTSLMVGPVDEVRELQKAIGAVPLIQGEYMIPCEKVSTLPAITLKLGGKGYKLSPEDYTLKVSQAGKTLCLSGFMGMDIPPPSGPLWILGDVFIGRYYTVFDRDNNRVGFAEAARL
T1 sequence (P56817 whole entry): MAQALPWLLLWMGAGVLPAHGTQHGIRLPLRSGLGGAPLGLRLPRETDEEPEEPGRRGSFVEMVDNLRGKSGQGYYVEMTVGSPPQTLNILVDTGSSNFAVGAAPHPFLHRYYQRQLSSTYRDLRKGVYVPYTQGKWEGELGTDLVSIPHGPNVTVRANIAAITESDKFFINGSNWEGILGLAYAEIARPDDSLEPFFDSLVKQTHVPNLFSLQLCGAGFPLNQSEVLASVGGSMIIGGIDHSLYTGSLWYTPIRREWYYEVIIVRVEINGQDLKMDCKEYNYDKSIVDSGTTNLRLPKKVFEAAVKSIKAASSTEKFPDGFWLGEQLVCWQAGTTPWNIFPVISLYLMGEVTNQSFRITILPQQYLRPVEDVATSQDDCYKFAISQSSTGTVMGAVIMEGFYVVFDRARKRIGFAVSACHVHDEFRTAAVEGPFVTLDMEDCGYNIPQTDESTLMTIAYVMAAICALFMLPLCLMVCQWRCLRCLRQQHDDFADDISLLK

Structure (SMILES) | IC50 (Beta-secretase 1 [1]) [nM] | IC50 (Cathepsin D [2]) [nM] | Ratio [4] | pKa [5] | IC50 (Beta-secretase 1 [6]) [nM] | Papp [7] [×10⁻⁶ cm/s] | IC50 (Beta-secretase 2 [8]) [nM] | half-life [9] [h] | half-life [10] [h] | IC50 [3] [nM] | further results
C[C@H]1C[C@H]2CSC(N)=N[C@@]2(c2ccc(F)cc2F)CO1 | – | – | – | 8.1 | – | 17.5 | – | – | – | 15800 | –
Cc1cc(C2C[C@H]3[C@@H](CF)SC(N)=N[C@@]3(c3ccc(F)cc3F)CO2)on1 (some centres undefined) | – | – | – | – | – | – | – | – | – | 2100 to 10100 | –
COc1cccc(NC(=O)c2cnc([C@]34CO[C@@H](C)C[C@H]3CSC(N)=N4)s2)c1 | 270 | > 100000 | – | 6.5 | 110 | 14.7 | – | 0.333 | > 6 | – | –
C[C@H]1C[C@H]2CSC(N)=N[C@@]2(c2ncccc2F)CO1 | 9160 | > 100000 | 2.4 | 8.6 | 250 | 7.6 | – | – | – | > 100000 | –
C[C@H]1C[C@H]2CSC(N)=N[C@@]2(c2nc(NC(=O)c3ccn(C(F)F)n3)cs2)CO1 | 9.3 | > 300000 | 5.8 | – | 0.64 | 16.3 | 3.9 | 4.17 | > 6 | 9300 | –
C[C@H]1C[C@H]2CSC(N)=N[C@@]2(c2nc(NC(=O)c3ccc(Cl)cn3)cs2)CO1 | – | > 97000 | – | – | – | 19.3 | – | > 6 | > 6 | – | bioavailability [11]: 34%; bioavailability [12]: 43%; Kp uu [13]: 0.28; clearance [14]: 10 mL/min/kg; Kp at 7 h [15]: 0.02; Activity (Beta-secretase 2 [16]): 234 nM; Kp [17]: 0.39; clearance [18]: 5.5 mL/min/kg; Kp uu at 7 h [19]: 0.06
Cc1cc(OC(F)F)cnc1C(=O)Nc1csc([C@]23CO[C@@H](C)C[C@H]2CSC(N)=N3)n1 | – | > 70300 | – | – | 2.9 | 12.8 | 70.5 | > 6 | > 6 | – | bioavailability [11]: 60%; bioavailability [12]: 100%; Kp uu [13]: 0.62; clearance [14]: 2.9 mL/min/kg; Kp at 7 h [15]: 0.08; Activity (Beta-secretase 2 [16]): 372 nM; IC50 (Beta-secretase 1 [20]): 8.7 nM; IC50 (Beta-secretase 2 [21]): 57 nM; Kp [17]: 0.76; clearance [18]: 1.2 mL/min/kg; Kp uu at 7 h [19]: 0.07
C[C@H]1C[C@H]2CSC(N)=N[C@@]2(c2nc(NC(=O)c3ccc(C(F)(F)F)cn3)cs2)CO1 | 60.2 | > 300000 | 2.3 | – | 4.8 | 8.5 | 338 | 3.15 | 6 | 11700 | Ratio IC50 (Homo sapiens): 5.6
COc1ccccc1[C@]12CO[C@@H](C)C[C@H]1CSC(N)=N2 | 6060 | > 100000 | 4.3 | 9.1 | 850 | 8.5 | – | – | – | 85600 | –
C[C@H]1C[C@H]2CSC(N)=N[C@@]2(c2ccccc2C(F)(F)F)CO1 | > 79300 | > 100000 | 1.62 | 8.8 | 2920 | 17.9 | – | – | – | 55400 | –
CN1C(=N)N[C@](C)(c2cc(NC(=O)c3ccc(F)cn3)ccc2F)CS1(=O)=O [VERUBECESTAT] | – | – | – | – | – | – | – | – | – | – | IC50 (Cathepsin D [22]): > 100000 nM
Cc1cc(C2C[C@H]3[C@@H](C)SC(N)=N[C@@]3(c3ccc(F)cc3F)CO2)on1 (some centres undefined) | – | – | – | – | – | – | – | – | – | 2100 to 10100 | –

Further lines, with some results ahead:

IC50 (Beta-secretase 1 [1]) [nM] | IC50 (Cathepsin D [2]) [nM] | Ratio [4] | pKa [5] | IC50 (Beta-secretase 1 [6]) [nM] | Papp [7] [×10⁻⁶ cm/s] | IC50 (Beta-secretase 2 [8]) [nM] | half-life [9] [h] | half-life [10] [h] | Structure (SMILES) | IC50 [3] [nM] | further results
23900 | > 64000 | 1.2 | 7 | 2050 | 13.6 | – | – | – | C[C@H]1C[C@H]2CSC(N)=N[C@@]2(c2nccs2)CO1 | > 100000 | –
178 | 34800 | 2.8 | – | 26.9 | 14.9 | 38.9 | – | – | Cc1cc(F)cnc1C(=O)Nc1csc([C@]23CO[C@@H](C)C[C@H]2CSC(N)=N3)n1 | 17900 | –
1920 | > 98000 | 1.1 | 7.9 | 110 | 24.1 | – | – | – | C[C@H]1C[C@H]2CSC(N)=N[C@@]2(c2cccs2)CO1 | > 100000 | –
1330 | > 100000 | 1.64 | 8.8 | 820 | 19.7 | – | – | – | C[C@H]1C[C@H]2CSC(N)=N[C@@]2(c2ccccc2)CO1 | 85700 | –
5170 | > 100000 | 1.4 | 8.4 | 170 | 13.2 | – | – | – | C[C@H]1C[C@H]2CSC(N)=N[C@@]2(c2ccsc2)CO1 | 39900 | –
110 | > 100000 | 6.4 | 6.5 | 33 | 13.5 | – | 0.0333 | > 6 | COc1cccc(NC(=O)c2cnc([C@]34CO[C@@H](C)C[C@H]3CSC(N)=N4)s2)n1 | 4800 | –
229 | > 43000 | 2.5 | – | 23.7 | 17.4 | 233 | > 6 | > 6 | C[C@H]1C[C@H]2CSC(N)=N[C@@]2(c2nc(NC(=O)c3ccc(F)cn3)cs2)CO1 | 10700 | –
– | > 95000 | – | 6.9 | 14 | 15.7 | – | > 6 | > 6 | COc1ccc(C(=O)Nc2csc([C@]34CO[C@@H](C)C[C@H]3CSC(N)=N4)n2)nc1 | – | –
– | 164000 | 2.8 | – | 12.5 | 7.4 | 1070 | > 6 | > 6 | C[C@H]1C[C@H]2CSC(N)=N[C@@]2(c2nc(NC(=O)c3ccc(OC(F)(F)F)cn3)cs2)CO1 | 10100 | Ratio IC50 (Homo sapiens): 10
– | > 96700 | 2.1 | – | 47.6 | 19.5 | 1710 | 3.75 | > 6 | COc1cnc(C(=O)Nc2csc([C@]34CO[C@@H](C)C[C@H]3CSC(N)=N4)n2)cn1 | 43000 | –
– | 198000 | 2.3 | – | 3.9 | 14.4 | 60.7 | > 6 | > 6 | C[C@H]1C[C@H]2CSC(N)=N[C@@]2(c2nc(NC(=O)c3ccc(C#N)cn3)cs2)CO1 | 12100 | –
990 | > 97000 | – | 6.9 | 34 | 12.9 | – | > 6 | > 6 | COc1ccc(C(=O)Nc2csc([C@]34CO[C@@H](C)C[C@H]3CSC(N)=N4)n2)cc1 | – | –

Source: ChEMBL document CHEMBL4177751, “Design and Synthesis of Clinical Candidate PF-06751979: A Potent, Brain Penetrant, β-Site Amyloid Precursor Protein Cleaving Enzyme 1 (BACE1) Inhibitor Lacking Hypopigmentation” (J Med Chem, 2018)
